Test results from ChEMBL document CHEMBL1139836, “Development of orally bioavailable and CNS penetrant biphenylaminocyclopropane carboxamide bradykinin B1 receptor antagonists” (J Med Chem, 2007).
“And” between values parts separate entries of the source, which are not always exact repeats. Identical values can stand only once.

Legend:
B1 bradykinin receptor [1] = biological target: T1, B1 bradykinin receptor (Homo sapiens, UniProt P46663); assay: Displacement of [3H]des-Arg10 Leu9 kallidin from human bradykinin B1 receptor expressed in CHO cells; format: cell-based
T1 sequence (P46663 whole entry): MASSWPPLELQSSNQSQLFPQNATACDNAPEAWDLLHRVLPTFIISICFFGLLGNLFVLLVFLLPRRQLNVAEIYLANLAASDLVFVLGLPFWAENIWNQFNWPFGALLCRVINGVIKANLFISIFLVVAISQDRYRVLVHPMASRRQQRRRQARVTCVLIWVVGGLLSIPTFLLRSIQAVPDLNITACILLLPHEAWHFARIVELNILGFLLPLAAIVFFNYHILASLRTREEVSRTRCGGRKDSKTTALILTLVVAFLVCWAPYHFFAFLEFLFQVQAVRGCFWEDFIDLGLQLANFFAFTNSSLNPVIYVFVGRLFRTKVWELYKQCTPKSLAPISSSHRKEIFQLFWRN
Outline: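 Membranes from CHO cells stably expressing human B1, used at 0.2 mg/mL protein in pH 7.4 HEPES/NaCl/KCl buffer with 100 nM enalaprilat, 140 µg/mL bacitracin and 0.1% BSA. Radioligand 0.2 nM [3H]des-arg10 leu9 kallidin, 2% DMSO final, incubated 60 min at 22 °C, then filtered and counted. Nonspecific binding defined with 1 µM des-arg10 kallidin. Ki values, at least two experiments averaged.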

[2] = Oral bioavailability in Sprague-Dawley rat at 10 mg/kg, po and 2 mg/kg, iv; format: ADME, organism-based; conditions: in vivo
Outline: (§1)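 Sprague-Dawley rats, n = 3, dosed orally at 10 mg/kg and iv at 2 mg/kg. F% from oral versus iv exposure; half-life in hours, clearance in mL/min/kg.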

B1 bradykinin receptor [3] = biological target: T1, B1 bradykinin receptor; assay: Activity at human bradykinin B1 receptor assessed as inhibition of Des-arg kallidin-induced increase of cytosolic calcium in CHO cells by FLIPR; format: functional, cell-based
Outline: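 CHO cells stably expressing human B1 receptor, seeded 25 000/well and grown overnight at 37 °C, then loaded 60 min at 37 °C with 4 µM fluo-3 AM and 1 mM probenecid. Antagonist added 2 min before 3 nM des-arg10 kallidin, run at 37 °C. At least eight concentrations per curve give IC50. At least two experiments averaged.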

[4] = Half life in Sprague-Dawley rat at 10 mg/kg, po and 2 mg/kg, iv; format: ADME, organism-based; conditions: in vivo; outline: as §1
[5] = Clearance in Sprague-Dawley rat at 10 mg/kg, po and 2 mg/kg, iv; format: ADME, organism-based; conditions: in vivo; outline: as §1
LLC-PK1 [6] = assay: (§2) Apparent permeability in LLC-PK1 cells expressing human MDR1; format: ADME, cell-based, Sus scrofa; conditions: pig, llc-pk1
Outline: (§3)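 LLC-PK1 cells expressing human MDR1, grown in M199 with 10% FBS on 96-well filters and used on day 4. Equilibrated 30 min in HBSS with 1 mM HEPES, then test compound at 5 µM. 1 µM verapamil served as P-gp substrate control. Transport in both directions measured in triplicate by LC/MS/MS or scintillation.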

human MDR1 (P-gp) = assay: as §2; format: ADME, cell-based, Sus scrofa; conditions: pig, LLC-PK1; outline: as §3
LLC-PK1 [7] = assay: Ratio of transport from basolateral to apical over apical to basolateral in LLC-PK1 cells expressing human MDR1; format: ADME, cell-based, Sus scrofa; conditions: pig; outline: as §3
B2 bradykinin receptor = biological target: T2, B2 bradykinin receptor (Homo sapiens, UniProt P30411); assay: Inhibition of human bradykinin B2 receptor
T2 sequence (P30411 whole entry): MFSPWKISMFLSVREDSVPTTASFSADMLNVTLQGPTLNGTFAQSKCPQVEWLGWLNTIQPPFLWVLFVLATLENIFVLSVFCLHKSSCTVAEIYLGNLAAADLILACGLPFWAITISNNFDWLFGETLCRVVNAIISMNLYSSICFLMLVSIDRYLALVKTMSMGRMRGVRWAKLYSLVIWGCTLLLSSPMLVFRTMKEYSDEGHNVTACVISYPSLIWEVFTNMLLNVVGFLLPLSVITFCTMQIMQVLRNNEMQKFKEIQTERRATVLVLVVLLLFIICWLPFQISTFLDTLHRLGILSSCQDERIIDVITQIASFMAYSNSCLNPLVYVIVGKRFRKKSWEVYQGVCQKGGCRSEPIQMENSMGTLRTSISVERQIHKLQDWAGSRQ
Outline: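 Human B2 receptor expressed in CHO cells, membrane binding with 1 nM [3H]bradykinin, 2% DMSO final, 60 min at 22 °C, then filtered and counted. Nonspecific binding defined with 1 µM bradykinin. Ki reported.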

[8] = Lipophilicity, Log P of the compound; format: physicochemical; conditions: octanol/water

SMILES | Ki (B1 bradykinin receptor [1]) | bioavailability [2] [%] | IC50 (B1 bradykinin receptor [3]) [nM] | half-life [4] [min] | clearance [5] [mL/min/kg] | Papp (LLC-PK1 [6]) [×10⁻⁶ cm/s] | Papp (human MDR1 (P-gp)) [×10⁻⁶ cm/s] | Ratio (LLC-PK1 [7]) | IC50 (B2 bradykinin receptor) [nM] | logP [8]
COC(=O)c1c(F)cccc1-c1ccc([C@@H](C)NC(=O)C2(NC(=O)C(F)(F)C(F)(F)F)CC2)c(F)c1 | 1.6 nM and 0.68 nM | 44 |  | 20.4 | 27 | 28 | 31 | 1.4 and 3.7 |  | 
COC(=O)c1c(F)cccc1-c1ccc([C@H](C)NC(=O)C2(NC(=O)CC(F)(F)F)CC2)c(F)c1 | 22 nM |  |  |  |  |  |  |  |  | 
COC(=O)c1c(F)cccc1-c1ccc(CNC(=O)C2(NC(=O)C(C)(Cl)Cl)CC2)c(F)c1 | 119 nM |  |  |  |  |  |  |  | > 10000 | 
C[C@@H](NC(=O)C1(NC(=O)C(F)(F)F)CC1)c1ccc(-c2cccc(F)c2C(F)(F)F)cc1F | 1.44 nM | 30 | 7.3 | 156 | 10 |  | 32 | 2 |  | 
COC(=O)c1c(F)cccc1-c1ccc(CNC(=O)C2(NC(C)=O)CC2)c(F)c1 | 11.6 nM |  |  |  |  |  | 24 | 6.3 | > 10000 | 
COC(=O)c1c(F)cccc1-c1ccc(CNC(=O)C2(NC(=O)C(F)(F)C(F)(F)F)CC2)c(F)c1 | 2.95 nM |  |  |  |  |  | 31 | 2.2 | > 10000 | 
CCC(=O)c1c(Cl)cccc1-c1ccc([C@@H](C)NC(=O)C2(NC(=O)C(F)(F)F)CC2)c(F)c1 | 1.95 nM |  |  |  |  |  | 27 | 1.6 |  | 

Continued by falling Ki (B1 bradykinin receptor [1]), values first:

Ki (B1 bradykinin receptor [1]) | bioavailability [2] [%] | IC50 (B1 bradykinin receptor [3]) [nM] | half-life [4] [min] | clearance [5] [mL/min/kg] | Papp (LLC-PK1 [6]) [×10⁻⁶ cm/s] | Papp (human MDR1 (P-gp)) [×10⁻⁶ cm/s] | Ratio (LLC-PK1 [7]) | IC50 (B2 bradykinin receptor) [nM] | logP [8] | SMILES
1.35 nM | 45 | 9.1 | 66 | 8.4 |  |  |  |  |  | CCOC(=O)c1c(Cl)cccc1-c1ccc([C@@H](C)NC(=O)C2(NC(=O)C(F)(F)F)CC2)c(F)c1
0.93 nM |  |  |  |  |  | 21 | 8.6 |  |  | COC(=O)c1c(F)cccc1-c1ccc([C@@H](C)NC(=O)C2(NC(C)=O)CC2)c(F)c1
0.81 nM |  |  |  |  |  | 23 | 18.4 | > 10000 | 2.9 | COC(=O)c1c(F)cccc1-c1ccc(CNC(=O)C2(NC(=O)CC(F)(F)F)CC2)c(F)c1
0.6 nM | 48 | 0.65 | 42 | 11 |  |  |  |  |  | C[C@@H](NC(=O)C1(NC(=O)C(F)(F)F)CC1)c1ccc(-c2cccc(F)c2-c2nnn(C)n2)cc1F
0.4 nM |  |  |  |  |  | 31 | 3.2 |  |  | COC(=O)c1c(F)cccc1-c1ccc([C@@H](C)NC(=O)C2(NC(=O)C(F)F)CC2)c(F)c1
